# Experimental data pooled from the literature.
# Protocols differ between the studies behind these lines.
# Target: Calcium/calmodulin-dependent protein kinase type IV (CAMK4, Homo sapiens, UniProt Q16566)
# Residues used in one study (Q16566 1-473): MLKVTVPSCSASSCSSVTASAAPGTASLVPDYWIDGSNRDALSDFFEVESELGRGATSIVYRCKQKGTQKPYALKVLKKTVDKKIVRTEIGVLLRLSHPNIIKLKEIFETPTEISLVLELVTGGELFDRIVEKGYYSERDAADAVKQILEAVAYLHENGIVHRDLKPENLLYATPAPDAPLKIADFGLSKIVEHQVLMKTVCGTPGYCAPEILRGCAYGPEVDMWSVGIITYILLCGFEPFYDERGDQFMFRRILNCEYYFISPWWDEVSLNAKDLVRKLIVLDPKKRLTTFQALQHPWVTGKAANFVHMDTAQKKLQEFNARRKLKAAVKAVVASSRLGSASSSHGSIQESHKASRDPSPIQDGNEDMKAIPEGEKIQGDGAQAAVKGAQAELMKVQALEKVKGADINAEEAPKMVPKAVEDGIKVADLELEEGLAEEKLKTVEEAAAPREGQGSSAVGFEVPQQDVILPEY
SMILES,assay,conditions,endpoint,value
CCN(CC)c1ccc(C2=NNC(=O)CC2C)cc1[N+](=O)[O-] (stereo not drawn),"enzyme activity, inhibitor",10 µM,remaining activity,102%
CNC(=O)c1cc(Oc2ccc(NC(=O)Nc3ccc(Cl)c(C(F)(F)F)c3)cc2)ccn1,"enzyme activity, inhibitor",0.3 µM,inhibition,-4%
O=C(O)c1ccc2c3c1cccc3c(=O)n1c3ccccc3nc21,cell-free assay,0.5 µM,remaining signal,101%
CCC1(CC)NC(=O)c2c(c3ccc(Cl)c(Cl)c3n2C)C1C#N (stereo not drawn),"thermal stability, DSF",10 µM,ΔTm,-0.2 °C
O=C(Nc1cnn(-c2csc(C(=O)NC3COC3)c2)c1)Nc1ccccc1Cl,"enzyme activity, inhibitor",5 µM,remaining activity,114%
CC(C)c1ccc(NC(=O)c2cccs2)c(-c2nc3ccccc3[nH]c2=O)c1,"enzyme activity, inhibitor",1 µM,activity vs control,116%
CO[C@H]1CC[C@H](CNc2ccc(S(=O)(=O)NC(=O)c3ccc(N4CCN(CC5=C(c6ccc(Cl)cc6)CC(C)(C)CC5)CC4)cc3Oc3cnc4[nH]ccc4c3)cc2[N+](=O)[O-])CC1,"cell-free assay, competition with immobilised ligand",1 µM,remaining binding,100%
N#CC1c2c([nH]c3c(Cl)c(Cl)ccc23)C(=O)NC12CCCCC2 (racemic),"thermal stability, DSF",10 µM,ΔTm,0.6 °C
COc1cc2c(N3CCN(C(=O)Nc4ccc(OC(C)C)cc4)CC3)ncnc2cc1OCCCN1CCCCC1,cell-free assay,0.5 µM,remaining signal,99.3%
O=C(O)c1cc(-c2ccc(C3CCNCC3)cc2)c2ccc(-c3ccc(C(F)(F)F)cc3)cc2c1,"cell-free assay, competition with immobilised ligand",1 µM,remaining binding,100%
Cc1ccc(NC(=O)c2ccc(C)c(C(F)(F)F)c2)cc1C#Cc1nn(C2CCC(O)CC2)c2ncnc(N)c12 (stereo not drawn),cell-free assay,10 µM,remaining signal,93%
CC(C)(C)c1nc2c(s1)c1nc(N)ncc1c1ccc(NS(=O)(=O)c3c(F)cccc3F)c(F)c12,"enzyme activity, inhibitor, radiometric",1 µM,remaining activity,94%
O=C(NCc1ncc(C(F)(F)F)cc1Cl)c1ccc2c(c1)C1(CCS(=O)(=O)CC1)[C@H](C1CC1)N2S(=O)(=O)c1ccc(F)cc1,"cell-free assay, competition with immobilised ligand",1 µM,remaining binding,86%
Cc1ccc(NC(=O)c2ccc(CN3CCN(C)CC3)cc2)cc1Nc1nc(-c2cccnc2)cs1,cell-free assay,0.5 µM,remaining signal,98.6%
CC(=O)c1c(NS(C)(=O)=O)c2cc(-c3ccc(Cl)cc3)c(-c3ccc(Cl)cc3Cl)nc2n(C)c1=O,"cell-free assay, competition with immobilised ligand",1 µM,remaining binding,100%
CN(C)C1CCN(CC#Cc2nn(C3CCCC3)c3nc(NCc4ccccc4)ncc23)C1 (stereo not drawn),"enzyme activity, inhibitor, FRET",1 µM,inhibition,7%
CCc1ccccc1C(=O)Nc1n[nH]c2c(C)c(F)c(C3C(C#N)=C(C)N(C)C(C)=C3C#N)cc12,"cell-free assay, competition with immobilised ligand",1 µM,remaining binding,56%
Cn1c2c(c3ccc(Cl)c(Cl)c31)C(C#N)C(C)(C)NC2=O (stereo not drawn),"thermal stability, DSF",10 µM,ΔTm,0.1 °C
